Assay outcomes: PubChem BioAssay, Sanford-Burnham Center for Chemical Genomics
Most compounds without a hit are left out; they make up all but 0.79% or so of the library.
hIAP act: increases human intestinal alkaline phosphatase activity. 330,000 compounds, 0.16% hits. AID 2524. activation factor at 10 µM. purified human IAP, CDP-Star luminescence, 30 min; hits give high values; 1 = vehicle-only enzyme, 0 = enzyme-free background. P09923;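 active = activation factor of the enzyme at least 2-fold when tested at 20 µM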
Target sequence (P09923 whole entry, looked up): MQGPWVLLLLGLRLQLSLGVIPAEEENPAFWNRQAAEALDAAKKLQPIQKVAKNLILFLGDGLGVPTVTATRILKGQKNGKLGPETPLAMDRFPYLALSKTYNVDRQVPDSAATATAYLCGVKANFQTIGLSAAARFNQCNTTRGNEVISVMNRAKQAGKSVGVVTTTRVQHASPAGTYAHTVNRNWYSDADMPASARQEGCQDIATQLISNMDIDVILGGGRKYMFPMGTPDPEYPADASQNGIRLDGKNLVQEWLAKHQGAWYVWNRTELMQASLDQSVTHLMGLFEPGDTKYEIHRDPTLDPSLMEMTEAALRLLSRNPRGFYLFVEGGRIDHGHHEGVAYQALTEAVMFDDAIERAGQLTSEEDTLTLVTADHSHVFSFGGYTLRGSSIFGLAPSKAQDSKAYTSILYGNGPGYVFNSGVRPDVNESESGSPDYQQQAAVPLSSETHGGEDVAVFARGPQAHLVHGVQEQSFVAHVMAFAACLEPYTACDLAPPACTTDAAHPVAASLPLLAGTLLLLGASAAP
bIAP inh: intestinal alkaline phosphatase (bovine) inhibition. 190,000 tested, under 10 active. inhibition, % at 20 µM. AID 1019. purified bovine IAP, CDP-star luminescence, 30 min;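 active = over 50% inhibition of intestinal alkaline phosphatase at 20 µM in the single-dose screen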
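test system = bovine IAP enzyme | medium = DEA buffer 100 mM, pH 9.8, with MgCl2 1.0 mM, ZnCl2 0.02 mM | detection = luminescence | dosing = single compound dose of 20 µM, 2% DMSO final | incubation = 30 min reaction at room temperature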
hIAP inh: blocks human intestinal alkaline phosphatase; P09923; purified IAP, CDP-Star luminescence, 30 min; inhibition, % at 10 µM; 330,000 compounds, 0.12% hits; AID 2544;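 active = inhibition reaching a set limit with compound at 10 µM in the primary screen, cut at about 35% in these data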;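 also: plate controls were DMSO wells with enzyme for no effect and no-enzyme buffer wells for full effect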
bIAP act: intestinal alkaline phosphatase (bovine) activation; 200,000 compounds, 0.17% hits; activation factor at 20 µM; purified bovine IAP, CDP-star luminescence, 30 min; hits give high values; fold of DMSO-control signal, blank-subtracted;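 active = activation factor of 2 or more at 20 µM, a signal rise over negative controls twice the positive control's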
mIAP activ: increases mouse intestinal alkaline phosphatase activity. muIAP, CDP-Star luminescence, 30 min; hits give high values; 1 = vehicle-only enzyme signal, 0 = enzyme-free wells. activation factor at 10 µM. 330,000 compounds, 0.24% hits;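 active = activation factor of at least 2 at 20 µM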
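System: mouse IAP enzyme. Reagent: CDP-Star chemiluminescent phosphatase substrate. Benchmarks: DMSO wells, no-enzyme wells. Times: 30 min enzyme-substrate-compound incubation at room temperature. Detection: luminescence from enzymatic CDP-Star hydrolysis. Doses: test compounds delivered from DMSO solution.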
mIAP block: blocks mouse intestinal alkaline phosphatase | purified mouse IAP, CDP-Star luminescence, 30 min | inhibition, % at 10 µM | 330,000 compounds, 0.2% hits | AID 2806;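 active = inhibition of at least 40% at 10 µM in the primary screen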;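 also: plate controls were DMSO with enzyme for no effect and no enzyme wells for full effect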
Numbers without * were called inactive; x = not tested or not shown.

SMILES | hIAP act | bIAP inh | hIAP inh | bIAP act | mIAP activ | mIAP block
O=C(Nc1ccc(F)cc1)Nc1csc2ccccc12 | 1.24 | x | -23.9 | x | 2.32* | -131.8
FC(F)(F)c1cccc(NC(=S)NCc2ccccc2)c1 | 1.23 | 36.9 | -22.6 | 0.6 | 2.2* | -120.4
S=C(NCCCc1ccccc1)Nc1ccccc1Cl | 1.04 | 3.4 | -3.9 | 1 | 2.63* | -162.9
CCCN1C(=O)c2ccc(C(=O)Nc3nccs3)cc2C1=O | 1.22 | 2.0 | -21.8 | 1 | 1.03 | -3.3
Cn1c(CN2CCCCC2)nc2cc(NC(=O)c3ccccc3)ccc21 | 0.888 | -3.8 | 11.2 | 1 | 1.01 | -1.3
COc1cccc(CNC(=O)CCC2CCCN(C(=O)c3cc(C)on3)C2)c1 (configuration not stated) | 1.05 | -1.4 | -5.1 | 1 | 1.14 | -13.5
Cc1cccc(C(=O)NNC(=S)NC(=O)c2cccs2)c1 | 1.26 | x | -26.5 | x | 0.808 | 19.2
COc1ccc(/C=C/c2nc(-c3ccccc3O)n[nH]2)cc1OC | 1.64 | 17.7 | -64.4 | 0.8 | 0.887 | 11.3
CCCCOc1ccc(C(=O)NNC(=S)NC(=O)CC)cc1 | x | 5.6 | x | 0.9 | x | x
C[C@H](CO)N1C[C@H](C)[C@@H](CN(C)S(=O)(=O)c2ccc(F)cc2)Oc2ccc(NC(=O)Nc3ccc4c(c3)OCO4)cc2C1=O | 1.1 | x | -9.8 | x | 2.47* | -146.8
COc1cccc(C(=O)Nc2cccc3ccccc23)c1 | 0.855 | x | 14.5 | x | 0.987 | 1.3
C#CCOCCOCCOCCNc1nc(N2CCN(C(=O)[C@H](Cc3cc4ccccc4[nH]3)n3cc([C@@H](N)C(C)CC)nn3)CC2)nc(N2CCN(C(=O)[C@H](Cc3cc4ccccc4[nH]3)n3cc([C@@H](N)Cc4ccc(O)cc4)nn3)CC2)n1 (some centres not stated) | 1.11 | -115.9 | -10.7 | 2.2* | 2.08* | -108.2
CCOC(=O)N1CCN(C(=O)c2ccc(N(C)S(=O)(=O)c3ccc(C)cc3)cc2)CC1 | 0.922 | x | 7.8 | x | 1.06 | -5.6
CC(NC(=O)COc1ccc(/C=N/NC(=O)CO)cc1)c1ccccc1 (configuration not stated) | 0.905 | x | 9.5 | x | 1.01 | -1.0
COc1ccc(N(C(=O)c2ccn[nH]2)C(C(=O)NC(C)(C)C)c2ccc(F)cc2)cc1 (configuration not stated) | 1 | -200.7 | -0.4 | 3* | 1.13 | -13.3
CC(Sc1nnc(-c2ccco2)o1)C(=O)Nc1ccc(OC(F)F)cc1 (configuration not stated) | 1.1 | x | -10.2 | x | 0.486 | 51.4*
C[C@H](CO)N1C[C@H](C)[C@H](CN(C)S(=O)(=O)c2ccccc2)Oc2ccc(NC(=O)NC3CCCCC3)cc2CC1=O | 0.999 | x | 0.1 | x | 2.71* | -170.9
COc1cccc(NS(=O)(=O)c2cn(C)c(=O)n(C)c2=O)c1 | 0.844 | -408.6 | 15.6 | 5.1* | 1.06 | -6.1
COC(=O)Cn1ncc(N2CC(C)OC(C)C2)c(Cl)c1=O (configuration not stated) | 0.965 | x | 3.5 | x | 1.03 | -2.6
Cc1cccc(/C(N)=N/OC(=O)c2cccc3ccccc23)c1 | 0.599 | x | 40.1* | x | 0.933 | 6.7
Cn1c(SCc2ccc(Cl)cc2)nnc1-c1ccc2nonc2c1 | 0.916 | x | 8.4 | x | 0.937 | 6.3
Cc1noc(C)c1NC(=O)N(C)C[C@H]1Oc2ccc(NC(=O)Nc3ccc(C(F)(F)F)cc3)cc2C(=O)N([C@H](C)CO)C[C@@H]1C | 1.1 | x | -10.3 | x | 2.55* | -154.7
O=C(NCCc1ccc(Cl)cc1)Nc1cccc(Cl)c1 | 1.21 | 6.6 | -20.9 | 0.9 | 2.9* | -189.6
c1ccc(-c2cc3cc4c(cc3cn2)OCO4)cc1 | 0.902 | x | 9.8 | x | 0.928 | 7.2
